# Active and inactive are the calls of the source. The calls are words filed in the database; no cut-off is given here.
# Legend:
# Melanocortin receptor 4 [1] = target: T1, Melanocortin receptor 4 (Homo sapiens, UniProt P32245); assay: Displacement of Eu-NDP-alpha-MSH from human melanocortin 4 receptor expressed in HEK293 cells at 1 pM to 10 uM; format: cell-based
# Outline: (§1)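 HEK293 cells overexpressing hMC4R, plated at 12,000 cells/well and grown 3 days. Incubated 40 min at 37 °C, washed 4 times in Tris-HCl/BSA/NaCl, then enhancement solution added for 30 min at 37 °C before time-resolved Eu read-out. IC50 averaged over n independent experiments, each in quadruplicate.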
# Melanocortin receptor 4 [2] = target: T1, Melanocortin receptor 4; assay: Displacement of Eu-NDP-alpha-MSH from human melanocortin 4 receptor expressed in HEK293 cells; format: cell-based; outline: as §1
# T1 sequence (P32245 whole entry): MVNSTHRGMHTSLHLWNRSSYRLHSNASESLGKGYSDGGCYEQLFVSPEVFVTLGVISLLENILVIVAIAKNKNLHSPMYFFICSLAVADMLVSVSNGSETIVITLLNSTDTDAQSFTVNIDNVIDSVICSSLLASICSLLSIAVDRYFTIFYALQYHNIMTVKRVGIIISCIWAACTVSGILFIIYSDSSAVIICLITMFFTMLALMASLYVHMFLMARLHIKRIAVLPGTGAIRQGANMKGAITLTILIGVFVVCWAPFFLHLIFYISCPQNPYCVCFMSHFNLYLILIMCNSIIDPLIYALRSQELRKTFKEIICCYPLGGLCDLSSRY
Structure (SMILES),Activity (Melanocortin receptor 4 [1]),IC50 (Melanocortin receptor 4 [2])
C#CCCCC(=O)N[C@@H](CO)C(N)=O,inactive,–
C#CCCCC(=O)N[C@@H](Cc1cnc[nH]1)C(=O)N[C@H](Cc1ccccc1)C(=O)N[C@@H](CCCNC(=N)N)C(=O)N[C@@H](Cc1c[nH]c2ccccc12)C(N)=O,–,0.9 µM
"CC(C)C(O)CCC(C)C(O)CCC(C)C(CCC(O)C(C)CCC(O)C(C)CCC(OCCCCCCn1cc(CCCC(=O)N[C@@H](Cc2cnc[nH]2)C(=O)N[C@@H](Cc2ccccc2)C(=O)N[C@@H](CCCNC(=N)N)C(=O)N[C@@H](Cc2c[nH]c3ccccc23)C(N)=O)nn1)C(C)C)OCCCCCCn1cc(CCCC(=O)N[C@@H](Cc2cnc[nH]2)C(=O)N[C@@H](Cc2ccccc2)C(=O)NC(CCCNC(=N)N)C(=O)N[C@@H](Cc2c[nH]c3ccccc23)C(N)=O)nn1 (single isomer, unassigned)",–,0.4 µM
CC(C)C(O)CCC(C)C(O)CCC(C)C(O)CCC(OCCCCCCn1cc(CCCC(=O)N[C@@H](Cc2cnc[nH]2)C(=O)N[C@H](Cc2ccccc2)C(=O)N[C@@H](CCCN=C(N)N)C(=O)N[C@@H](Cc2c[nH]c3ccccc23)C(N)=O)nn1)C(C)CCC(O)C(C)CCC(O)C(C)C (some centres not stated),–,3.3 µM
N=C(N)NCCC[C@H](NC(=O)C(Cc1ccccc1)NC(=O)[C@@H](N)Cc1cnc[nH]1)C(=O)N[C@@H](Cc1c[nH]c2ccccc12)C(=O)O (stereo in doubt),–,1.1 µM
CC(C)C(O)CCC(C)C(O)CCC(C)C(O)CCC(OCCCCCCn1cc(CCCC(=O)N[C@@H](CO)C(N)=O)nn1)C(C)CCC(O)C(C)CCC(O)C(C)C (some centres not stated),inactive,–
CC(C)C(O)CCC(C)C(O)CCC(C)C(CCC(O)C(C)CCC(O)C(C)CCC(OCCCCCCn1cc(CCCC(=O)N[C@@H](CO)C(N)=O)nn1)C(C)C)OCCCCCCn1cc(CCCC(=O)N[C@@H](CO)C(N)=O)nn1 (some centres not stated),inactive,–
